Reference: ChEMBL document CHEMBL3603837, “Indole Glucocorticoid Receptor Antagonists Active in a Model of Dyslipidemia Act via a Unique Association with an Agonist Binding Site” (J Med Chem, 2015)
Active and inactive are the calls of the source. No cut-off for these calls is given here.

Assays:
Rattus norvegicus [1] = test: Prevention of atypical antipsychotic quetiapine associated weight gain in Wistar rat at 10 mg/kg, po for 14 days; format: functional, organism-based
Procedure, shortened: (§1)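 Prophylactic protocol in lean female Wistar rats (n = 9−10 per group). A dose response of test compound was given orally together with quetiapine at a fixed 10 mg/kg, concurrently for 14 days.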

[2] = Clearance in rat at 1 mg/kg, iv; format: ADME, organism-based; settings: in vivo
[3] = Half life in rat at 3 mg/kg, po; format: ADME, organism-based; settings: in vivo
Rattus norvegicus [4] = test: Toxicity in Wistar rat model of atypical antipsychotic quetiapine-induced weight gain assessed as effect on food intake at 10 mg/kg, po for 14 days; format: organism-based; settings: in vivo, 336 h; procedure, shortened: as §1
[5] = AUC in rat at 3 mg/kg, po; format: ADME, organism-based; settings: in vivo
Syrian golden hamster [6] = test: Increase in HDL level in high fat and high cholesterol diet fed Syrian golden hamster at 30 mg/kg, po qd for 14 days; format: functional, Mesocricetus auratus
Procedure, shortened: (§2)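 Groups of Syrian golden hamsters (n = 6) kept on a high fat, high cholesterol diet for 14 days, dosed orally at 30 mg/kg once daily. Plasma HDL and LDL compared against untreated HFHC controls; mean with standard errors.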

Syrian golden hamster [7] = test: Reduction in LDL level in high fat and high cholesterol diet fed Syrian golden hamster at 30 mg/kg, po qd for 14 days; format: functional; settings: Mesocricetus auratus, 336 h; procedure, shortened: as §2
[8] = target: T1, Glucocorticoid receptor (Homo sapiens) (UniProt P04150); test: Displacement of [3H]-dexamethasone from human glucocorticoid receptor expressed in HEK293 cells at 10 uM by scintillation counting based radioligand competition binding assay; format: cell-based
T1 sequence (whole entry): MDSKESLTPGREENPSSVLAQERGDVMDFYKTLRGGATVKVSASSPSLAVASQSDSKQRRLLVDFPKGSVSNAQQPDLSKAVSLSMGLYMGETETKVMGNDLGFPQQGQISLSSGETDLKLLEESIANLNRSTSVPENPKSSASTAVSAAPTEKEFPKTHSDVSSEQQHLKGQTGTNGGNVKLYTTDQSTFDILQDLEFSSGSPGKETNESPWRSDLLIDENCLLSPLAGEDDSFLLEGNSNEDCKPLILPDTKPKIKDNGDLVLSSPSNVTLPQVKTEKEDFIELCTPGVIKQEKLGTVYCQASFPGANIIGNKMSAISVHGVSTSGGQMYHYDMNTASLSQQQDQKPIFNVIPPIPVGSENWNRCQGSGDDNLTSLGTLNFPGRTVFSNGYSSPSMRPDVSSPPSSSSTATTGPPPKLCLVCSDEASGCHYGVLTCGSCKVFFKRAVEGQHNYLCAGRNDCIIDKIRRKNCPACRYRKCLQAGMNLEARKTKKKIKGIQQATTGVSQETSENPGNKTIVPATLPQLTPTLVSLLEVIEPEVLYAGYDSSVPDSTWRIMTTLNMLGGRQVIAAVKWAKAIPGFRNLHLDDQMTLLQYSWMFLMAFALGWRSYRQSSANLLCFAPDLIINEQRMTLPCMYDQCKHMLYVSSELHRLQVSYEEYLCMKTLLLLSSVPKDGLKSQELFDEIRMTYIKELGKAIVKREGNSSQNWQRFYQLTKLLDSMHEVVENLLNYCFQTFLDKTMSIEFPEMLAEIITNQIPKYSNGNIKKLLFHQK
Procedure, shortened: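 Competition binding with 0.3 nM [3H]-dexamethasone and 20 μg 293-GR lysate per well; nonspecific binding defined with 0.5 μM dexamethasone. Incubated overnight at 4 °C, free ligand removed with charcoal–dextran, then scintillation counting. Percent inhibition at 10 μM was calculated.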

Row | Compound | inhibition (Rattus norvegicus [1]) | clearance [2] [mL/min/kg] | half-life [3] [h] | Activity (Rattus norvegicus [4]) | AUC [5] [ng·h/mL] | Activity (Syrian golden hamster [6]) [%] | inhibition in vivo at 30 mg/kg (Syrian golden hamster [7]) [%] | Activity [8]
1 | COc1cc(F)ccc1-c1c(CN(C)Cc2ccccc2)[nH]c2c(NS(C)(=O)=O)cc(C(C)C)cc12 | Active | 58.2 | 3.31 | Non-toxic | 488 | 73 | 74 | –
2 | COc1cc(F)ccc1-c1c(CN(C)Cc2ccccc2)[nH]c2c(N)cc(F)cc12 | – | – | – | – | – | – | – | inactive
